{"data": "Assay results from different studies", "read-out": "cell growth or viability"}
{"SMILES": "COc1ccc2c(Cc3ccccc3F)c3n(c(=O)c2c1OC)CCc1cc2c(cc1-3)OCO2", "cell line": "L929", "test": "CCK-8", "setting": "24 h", "quantity": "IC50", "value": "26.1 µM"}
{"SMILES": "CC(C)=CCc1c(O)c(CC=C(C)C)c2occ(-c3ccc(O)cc3)c(=O)c2c1O", "cell line": "RAW264.7", "test": "MTT", "setting": "100 µg/mL, 24 h", "quantity": "viability", "value": "91.4%"}
{"SMILES": "O=S(=O)(NNc1nnc(Cl)c2ccccc12)c1ccc(F)cc1", "cell line": "Vero", "test": "MTT", "setting": "250 µg/mL", "quantity": "viability", "value": "24.9%"}
{"SMILES": "C=C1CC[C@H]2C(C)=CC[C@H]3C(=C)C(=O)O[C@@H]3[C@@H]12", "cell line": "CHO-K1", "test": "MTT", "setting": "72 h", "quantity": "CC50", "value": "7.3 µM"}
{"SMILES": "Cn1cnc2c1c(=O)n(CC(=O)Nc1c(Cl)cccc1Cl)c(=O)n2C", "cell line": "Vero", "test": "MTT", "setting": "62.5 µg/mL", "quantity": "viability", "value": "99.8%"}
{"SMILES": "Fc1ccc(NCc2ccc(Oc3ccccn3)cc2)cc1", "cell line": "Vero", "test": "MTT", "setting": "72 h", "quantity": "CC50", "value": "> 300 µM"}
{"SMILES": "COc1ccc(S(=O)(=O)ON=C2C=C(C)C(=O)C(C)=C2)cc1", "cell line": "MDA-MB-436", "quantity": "CC50", "value": "2.85 µM"}
{"SMILES": "CC(=O)O[C@H]1C(=O)[C@@]2(C)[C@H]([C@H](OC(=O)c3ccccc3)[C@]3(O)C[C@H](OC(=O)[C@H](O)[C@@H](NC(=O)c4ccccc4)c4ccccc4)C(C)=C1C3(C)C)[C@]1(OC(C)=O)CO[C@@H]1C[C@@H]2O", "cell line": "SMMC-7721", "test": "MTT", "setting": "48 h", "quantity": "IC50", "value": "4.27 µM"}
{"SMILES": "CCNc1nc(Nc2ccc(F)c(Cl)c2)c2ccccc2n1", "cell line": "Vero", "test": "MTT", "setting": "500 µg/mL", "quantity": "viability", "value": "6.91%"}
{"SMILES": "COC(=O)c1[nH]cc(-c2c[nH]c3ccc(Cl)cc23)c1-c1c[nH]c2ccc(Cl)cc12", "cell line": "RAW264.7", "test": "resazurin", "setting": "72 h", "quantity": "CC50", "value": "> 10 µM"}
